For data set [1], the target named is T1, Fatty-acid amide hydrolase 1 (Rattus norvegicus, UniProt P97612).
T1 sequence (P97612 whole entry): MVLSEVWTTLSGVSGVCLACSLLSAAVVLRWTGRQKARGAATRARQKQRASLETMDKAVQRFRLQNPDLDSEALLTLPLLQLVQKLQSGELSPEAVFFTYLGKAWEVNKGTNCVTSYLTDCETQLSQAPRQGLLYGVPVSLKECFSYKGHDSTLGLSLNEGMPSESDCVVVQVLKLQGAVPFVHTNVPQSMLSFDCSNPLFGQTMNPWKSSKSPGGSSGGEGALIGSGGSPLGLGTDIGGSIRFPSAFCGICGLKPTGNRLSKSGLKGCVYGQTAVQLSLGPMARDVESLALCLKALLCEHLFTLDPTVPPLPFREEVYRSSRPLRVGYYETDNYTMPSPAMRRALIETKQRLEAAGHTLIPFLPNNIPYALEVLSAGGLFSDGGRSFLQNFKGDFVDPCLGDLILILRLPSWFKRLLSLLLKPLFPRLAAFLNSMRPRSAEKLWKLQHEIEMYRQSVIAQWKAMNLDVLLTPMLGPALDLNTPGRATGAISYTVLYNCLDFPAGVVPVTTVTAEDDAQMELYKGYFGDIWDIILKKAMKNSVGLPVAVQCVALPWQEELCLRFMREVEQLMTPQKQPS
Kind of data set: Inhibition of FAAH in rat brain homogenates using [3H]anandamide as substrate preincubated for 60 mins by liquid scintillation spectroscopy.

Data set [2] in a line: Drug uptake in Sprague-Dawley rat cerebellar cortex at 0.7 to 0.8 nmol/kg, iv after 40 mins by autoradiography analysis in presence of FAAH inhibitor PF-04457845. The following applies: in vivo. The data set is classed as ADME, organism-based. In a few lines: (§1)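 Male Sprague-Dawley rats (310–330 g) got 45–55 MBq radiotracer (0.7–0.8 nmol/kg) by tail vein. Pretreated 40 min earlier with vehicle (5% Tween80/saline) or PF-04457845 0.5 mg/kg ip. Killed 40 min post-injection. Brains frozen, cut into 20-μm coronal sections at −20°C, dried, exposed to film for 6 days.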

Data set [3] can be described thus: Drug uptake in Sprague-Dawley rat amygdaloid nuclei at 0.7 to 0.8 nmol/kg, iv after 40 mins by autoradiography analysis in presence of FAAH inhibitor PF-04457845. The data set is classed as ADME, organism-based. The following applies: in vivo. The gist of the method:
as §1

Data set [4] in a line: Drug uptake in Sprague-Dawley rat thalamic nuclei at 0.7 to 0.8 nmol/kg, iv after 40 mins by autoradiography analysis in presence of FAAH inhibitor PF-04457845. The data set is classed as ADME, organism-based. The following applies: in vivo. The gist of the method:
as §1

The subject of data set [5] is Cortex. Kind of data set: Drug uptake in Sprague-Dawley rat cerebellar cortex at 0.7 to 0.8 nmol/kg, iv after 40 mins by autoradiography analysis. The format is ADME, organism-based. The following applies: in vivo. The gist of the method:
as §1

The nature of data set [6]: Drug uptake in Sprague-Dawley rat amygdaloid nuclei at 0.7 to 0.8 nmol/kg, iv after 40 mins by autoradiography analysis. The data set is classed as ADME, organism-based. The following applies: in vivo. In a few lines: as §1
Data set [7] can be described thus: Drug uptake in Sprague-Dawley rat thalamic nuclei at 0.7 to 0.8 nmol/kg, iv after 40 mins by autoradiography analysis. The data set is classed as ADME, organism-based. The following applies: in vivo. In a few lines:
as §1

Data set [8] relates to Hippocampus. Kind of data set: Drug uptake in Sprague-Dawley rat hippocampus at 0.7 to 0.8 nmol/kg, iv after 40 mins by autoradiography analysis. The data set is classed as ADME, organism-based. The settings on record: in vivo. The gist of the method: as §1
In data set [9] the test system is Cortex. Kind of data set: Drug uptake in Sprague-Dawley rat cortex at 0.7 to 0.8 nmol/kg, iv after 40 mins by autoradiography analysis in presence of FAAH inhibitor PF-04457845. The format is ADME, organism-based. The following applies: in vivo. In a few lines:
as §1

The subject of data set [10] is Cortex. Kind of data set: Drug uptake in Sprague-Dawley rat cortex at 0.7 to 0.8 nmol/kg, iv after 40 mins by autoradiography analysis. The format is ADME, organism-based. The settings on record: in vivo. In a few lines:
as §1

The test system of data set [11] is Hippocampus. Kind of data set: Drug uptake in Sprague-Dawley rat hippocampus at 0.7 to 0.8 nmol/kg, iv after 40 mins by autoradiography analysis in presence of FAAH inhibitor PF-04457845. The settings on record: in vivo. The format is ADME, organism-based. In a few lines: as §1
The nature of data set [12]: Drug metabolism in human plasma after 30 mins. The format is ADME, cell-free. The settings on record: read-out: Drug metabolism. The gist of the method: (§2)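 Radiotracer incubated in vitro in rat or human plasma for 30 min at ambient temperature. Decomposition assessed by radio-HPLC.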
A short description of data set [13]: Drug metabolism in rat brain after 10 mins. The data set is classed as ADME, tissue-based. The settings on record: read-out: Drug metabolism. In a few lines:
(§3)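 Rats given radiotracer iv, killed at 10 min. Trunk blood taken into heparin, plasma separated and acidified with 10% v/v acetic acid. Plasma and brain homogenate extracts analysed directly by reverse-phase radio-HPLC for parent vs metabolites.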

In data set [14] the test system is Plasma. Kind of data set: Drug metabolism in rat plasma after 30 mins. The following applies: 0.5 h. The data set is classed as ADME, cell-free. In a few lines: as §2
The test system of data set [15] is Plasma. Kind of data set: Drug metabolism in rat plasma after 10 mins. The format is ADME, cell-free. In a few lines: as §3
Data set [16] can be described thus: Irreversible biodistribution in iv dosed rat brain parenchyma after 40 mins by gamma counting. The format is ADME, organism-based. The settings on record: in vivo. The gist of the method:
(§4)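 After tail-vein radiotracer, rats (n=4–6/group) killed at 2, 10 or 40 min. Whole brain rinsed in saline and homogenised in cold 80% acetonitrile/0.01% aq HCl. Centrifuged and extracted three times in total. Pooled supernatant (unbound) and pellet (bound) counted separately. […] Mean ± SD.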

A short description of data set [17]: Irreversible biodistribution in iv dosed rat brain parenchyma after 2 to 40 mins by gamma counting in presence of FAAH inhibitor URB597. The data set is classed as ADME, organism-based. The following applies: in vivo. In a few lines: as §4
Data set [18] in a line: Irreversible biodistribution in iv dosed rat brain parenchyma after 10 mins by gamma counting. The data set is classed as ADME, organism-based. The following applies: in vivo. The gist of the method: as §4
Data set [19] is described as follows: Irreversible biodistribution in iv dosed rat brain parenchyma after 2 mins by gamma counting. The data set is classed as ADME, organism-based. The following applies: in vivo. The gist of the method:
as §4

Data set [20] has as its system Brain. Kind of data set: Biodistribution in rat brain at < 1 nmol/kg, iv after 2 to 40 mins by gamma counting in presence of FAAH inhibitor PF-04457845. The format is ADME, organism-based. The following applies: in vivo. In a few lines: (§5)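 [18F]radiotracer, 3–4 MBq (0.2–1 nmol/kg), given by tail vein in 0.3 mL 10% ethanol/citrate buffer pH 6 to restrained conscious rats. Decapitation at set times. Regions excised, blotted, weighed. Gamma counting decay-corrected to injection against injected-dose standards. Reported as SUV (%ID/g […] body weight kg), mean ± SD, n=4/group. Blocked groups vs vehicle by Student's t test.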

Data set [21] deals with Brain. Kind of data set: Biodistribution in rat brain at < 1 nmol/kg, iv after 2 to 40 mins by gamma counting in presence of FAAH inhibitor URB597. The following applies: in vivo. The data set is classed as ADME, organism-based. In a few lines: as §5
Data set [22] relates to Hypothalamus. Kind of data set: Biodistribution in rat brain hypothalamus at < 1 nmol/kg, iv after 2 mins by gamma counting. The format is ADME, organism-based. The following applies: in vivo. The gist of the method: as §5
Data set [23] concerns Hypothalamus. Kind of data set: Biodistribution in rat brain hypothalamus at < 1 nmol/kg, iv after 40 mins by gamma counting. The format is ADME, organism-based. The following applies: in vivo. In a few lines: as §5
The test system of data set [24] is Cortex. Kind of data set: Biodistribution in rat brain cortex at < 1 nmol/kg, iv after 40 mins by gamma counting. The data set is classed as ADME, organism-based. The settings on record: in vivo. In a few lines: as §5
In data set [25] the test system is Cortex. Kind of data set: Biodistribution in rat brain cortex at < 1 nmol/kg, iv after 2 mins by gamma counting. The format is ADME, organism-based. The following applies: in vivo. The gist of the method: as §5

One may read the IC50 as the midpoint of a concentration-inhibition curve. A lower IC50 goes with higher potency. Take `O=C(NCCCCCF)Oc1cccc(C2=NCCO2)c1`: the midpoint of inhibition in data set [1], the IC50, lay at 0.82 nM.
On to `O=C(NCCCCC[18F])Oc1cccc(C2=NCCO2)c1`, for which the Drug uptake entry is listed as “Not Active” in data set [2]; “Not Active” in data set [3]; “Not Active” in [4]; “Active” with Cortex [5]; “Active” in data set [6]; “Active” in data set [7]. The Drug uptake entry is “Active” with Hippocampus [8]; “Not Active” in the data set with Cortex [9]; “Active” in the data set on Cortex [10]; “Not Active” in the data set with Hippocampus [11]; 90% in data set [16]; 24% in [17]. Besides, the Drug uptake in data set [18] was 94%; in [19] it was 91%; with Brain [20], “Not Active”; in the data set with Brain [21] it was “Not Active”. The metabolised at 0.5 h in [12] is under 5%. For the same compound, the metabolised at 10 min in [13] was determined as 50%. Further, the Drug metabolism with Plasma [14] is on record as over 50%; in the data set on Plasma [15], over 95%. In addition, the SUV with Hypothalamus [22] was 1.74; in the data set with Hypothalamus [23] it was 1.59; in the data set on Cortex [24], 4.55; in the data set on Cortex [25], 3.9.

These data come from ChEMBL document CHEMBL2396616, “Development and characterization of a promising fluorine-18 labelled radiopharmaceutical for in vivo imaging of fatty acid amide hydrolase” (Bioorg Med Chem, 2013).
